The nature of series [1]: Antioxidant activity assessed as DPPH radical scavenging activity incubated in dark for 30 mins. In kind it is functional. Summed up: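 Samples (0.4 mM stock, 5–40 µL series) and DPPH (2 mM stock, 20 µL) in ethanol, made to 200 µL with ethanol; incubated 30 min in dark at 37 °C; absorbance at 517 nm. Ethanol replaced sample as blank.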
A general note: Loss of DPPH colour is used to gauge radical scavenging.

Series [2] is described as follows: Antioxidant activity assessed as ABTS radical scavenging activity after 30 mins. The series is classed as functional. The method in brief: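 ABTS radical generated by 7 mM ABTS plus 2.4 mM potassium persulfate, 12 h dark at room temperature, diluted in ethanol to OD 0.700 at 734 nm. Samples at several concentrations mixed with ABTS+ solution, 30 min at 37 °C, read at 734 nm; ethanol blank; percent scavenging calculated relative to blank.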

Series [3] can be described thus: Antioxidant activity assessed as ferric ion reducing activity by measuring Fe2+ levels using fe3+-TPTZ at 375 ug/ml after 30 mins by FRAP assay. In kind it is functional. Summed up: (§1)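 FRAP reagent: 300 mM acetate buffer pH 3.6, 10 mM TPTZ in 40 mM HCl, 20 mM FeCl3. Sample (3000, 1500, 750, 375 µg/mL solutions) mixed with reagent, 30 min at 37 °C, absorbance 593 nm. Values expressed as µM Fe2+ from FeSO4 calibration curve (5–450 µM).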

The nature of series [4]: Antioxidant activity assessed as ferric ion reducing activity by measuring Fe2+ levels using fe3+-TPTZ at 750 ug/ml after 30 mins by FRAP assay. In kind it is functional. The method in brief: as §1
A short description of series [5]: Antioxidant activity assessed as ferric ion reducing activity by measuring Fe2+ levels using fe3+-TPTZ at 1500 ug/ml after 30 mins by FRAP assay. The series is classed as functional. The method in brief:
as §1

A short description of series [6]: Antioxidant activity assessed as ferric ion reducing activity by measuring Fe2+ levels using fe3+-TPTZ at 3000 ug/ml after 30 mins by FRAP assay. In kind it is functional. Summed up: as §1
Series [7] is described as follows: Antiinflammatory activity in mouse RAW264.7 cells assessed as inhibition of LPS-induced nitric oxide production after 24 hrs by Griess assay. In kind it is functional, cell-based. To be noted: RAW264.7, 24 h. The method in brief: (§2)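 RAW264.7 cells (5 × 10^5/mL) pre-treated with samples at 100, 50, 10 or 1 µM, then LPS (100 ng/mL) for 24 h. Nitrite in medium measured by mixing with equal volume Griess reagent (1% sulfanilamide in 5% H3PO4, 0.1% N-naphthyl-ethylenediamine), 10 min at 37 °C, absorbance 540 nm; quantified against NaNO2 standard curve; minocycline as positive control.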
(In general: Nitrite, measured by Griess reagent, commonly stands in for NO production.)

Series [8] in a line: Antiinflammatory activity in mouse RAW264.7 cells assessed as inhibition of LPS-induced TNFalpha production after 24 hrs by ELISA. In kind it is functional, cell-based. To be noted: RAW264.7, 24 h. The method in brief: (§3)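 RAW264.7 cells plated at 5 × 10^5/mL, pre-treated with samples at 100, 50, 10 or 1 µM, then stimulated with LPS (100 ng/mL) for 24 h. TNF-α in the medium measured by ELISA kit per manufacturer's instructions and quantified from a standard curve; silybin as positive control.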

The next series is filed under the species Mus musculus. Put plainly: Cytotoxicity against mouse RAW264.7 cells assessed as effect on cell viability at 100 uM preincubated for 1 hr followed by LPS stimulation measured after 24 hrs by MTT assay. To be noted: raw264.7, 24 h. The series is classed as toxicity, cell-based. The method in brief: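 RAW264.7 cells in DMEM with 10% FBS and penicillin/streptomycin at 37 °C, 5% CO2, seeded 5 × 10^5 cells/well; treated with samples (100 µM) 1 h, then LPS (100 ng/mL) 24 h. MTT (0.25 mg/mL) added for 4 h; formazan read at 540 nm; untreated cells as control.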
(Tetrazolium dyes change colour on reduction, which living cells bring about.)

Series [9] is described as follows: Antiinflammatory activity in mouse RAW264.7 cells assessed as inhibition of LPS-induced nitric oxide production at 1 uM after 24 hrs by Griess assay relative to control. To be noted: RAW264.7, 24 h. The series is classed as functional. Summed up:
as §2

A short description of series [10]: Antiinflammatory activity in mouse RAW264.7 cells assessed as inhibition of LPS-induced nitric oxide production at 10 uM after 24 hrs by Griess assay relative to control. The series is classed as functional. To be noted: RAW264.7, 24 h. Summed up:
as §2

A short description of series [11]: Antiinflammatory activity in mouse RAW264.7 cells assessed as inhibition of LPS-induced nitric oxide production at 50 uM after 24 hrs by Griess assay relative to control. In kind it is functional. To be noted: RAW264.7, 24 h. The method in brief:
as §2

The nature of series [12]: Antiinflammatory activity in mouse RAW264.7 cells assessed as inhibition of LPS-induced nitric oxide production at 100 uM after 24 hrs by Griess assay relative to control. The series is classed as functional. To be noted: RAW264.7, 24 h. Summed up: as §2
The nature of series [13]: Antiinflammatory activity in mouse RAW264.7 cells assessed as inhibition of LPS-induced TNFalpha production at 1 uM after 24 hrs by ELISA relative to control. In kind it is functional. To be noted: RAW264.7, 24 h. The method in brief: as §3
Series [14] can be described thus: Antiinflammatory activity in mouse RAW264.7 cells assessed as inhibition of LPS-induced TNFalpha production at 10 uM after 24 hrs by ELISA relative to control. The series is classed as functional. The conditions noted are these: RAW264.7, 24 h. Summed up:
as §3

A short description of series [15]: Antiinflammatory activity in mouse RAW264.7 cells assessed as inhibition of LPS-induced TNFalpha production at 50 uM after 24 hrs by ELISA relative to control. In kind it is functional. The conditions noted are these: RAW264.7, 24 h. Summed up:
as §3

Series [16] in a line: Antiinflammatory activity in mouse RAW264.7 cells assessed as inhibition of LPS-induced TNFalpha production at 100 uM after 24 hrs by ELISA relative to control. The series is classed as functional. To be noted: RAW264.7, 24 h. The method in brief: as §3

A value given as a limit tells only on which side of the number the result lay.

The term IC50 denotes the midpoint of a concentration-inhibition curve. The term inhibition denotes the relative decrease from the control value, in per cent.

Turning to `CCO[C@H](c1ccc(O[C@@H](CO)[C@@H](OC)c2ccc(O)c(OC)c2)c(OC)c1)[C@H](CO)c1ccc(O)c(OC)c1`, the IC50 in series [1] is 81.6 µM; in series [2], 6.3 µM; in series [7] it was 80.5 µM; in series [8], > 100 µM. Further, the Activity in [3] is 34.5 µmol/L; in [4], 66.3 µmol/L; in series [5], 99.2 µmol/L; in series [6], 129 µmol/L; in the series filed under Mus musculus, “Non-Toxic”. Also, the inhibition at 1 µM in series [9] was 2.5%; in series [13] it was 0.2%. In addition, the inhibition at 10 µM in [10] turned out to be 16.1%; in series [14], 2.1%. Moreover, the inhibition at 50 µM in series [11] is 37.2%; in series [15], 13.2%. Besides, the values for the inhibition at 100 µM in [12] and in series [16] were 56.2% and 22.5%, respectively.
Consider `COc1cc([C@@H](CO)[C@H](OC)c2ccc(O[C@H](CO)[C@@H](O)c3ccc(O)c(OC)c3)c(OC)c2)ccc1O`, for which the concentration for half-maximal inhibition (IC50) in series [1] is 67.2 µM; in [2] it was 7.8 µM; in series [7], 62.9 µM; in series [8], > 100 µM. Further, the Activity in series [3] is 45.8 µmol/L; in [4] it was 73 µmol/L; in series [5] it was 106 µmol/L; in series [6], 128 µmol/L; in the series listed under Mus musculus it was “Non-Toxic”. The results for the inhibition at 1 µM in series [9] and in series [13] were 5.7% and -1.2%, respectively. Also, the inhibition at 10 µM in series [10] worked out at 22.1%; in series [14], 2.9%. Also, the values for the inhibition at 50 µM in [11] and in series [15] were 42.1% and 9.3%, respectively. Also, the inhibition at 100 µM in series [12] is 61.2%; in series [16] it was 17.1%.
As to `COc1cc([C@@H](O)[C@H](CO)Oc2ccc([C@@H](OC)[C@H](CO)c3ccc(O)c(OC)c3)cc2OC)ccc1O`, the IC50 in [1] was 43.6 µM; in [2], 5.9 µM; in [7] it was 97.3 µM; in [8], > 100 µM. Moreover, the Activity in series [3] is 60.8 µmol/L; in series [4], 89.5 µmol/L; in [5] it was 121 µmol/L; in series [6] it was 116 µmol/L; in the series listed under Mus musculus it was “Non-Toxic”. The inhibition at 1 µM turned out to be 7% in series [9] and 1.3% in [13]. Further, the inhibition at 10 µM in [10] turned out to be 19.2%; in series [14], 3.2%. Also, the inhibition at 50 µM was determined as 34.2% in series [11] and 5.2% in series [15]. For the same molecule, the inhibition at 100 µM is 57.3% in [12] and 18.4% in series [16].
Regarding `CCO[C@H](c1ccc(O[C@@H](CO)[C@@H](O)c2ccc(O)c(OC)c2)c(OC)c1)[C@@H](CO)c1ccc(O)c(OC)c1`, the IC50 was 79.6 µM in series [1], 7.1 µM in series [2], 66.4 µM in series [7] and > 100 µM in series [8]. The Activity in series [3] is 38.6 µmol/L; in series [4], 62.7 µmol/L; in series [5], 96.8 µmol/L; in series [6] it was 134 µmol/L; in the series filed under Mus musculus it was “Non-Toxic”. For the same molecule, the inhibition at 1 µM is 4.7% in series [9] and -2.2% in [13]. The figures for the inhibition at 10 µM in series [10] and in [14] were 18.2% and 3.1%, respectively. In addition, the inhibition at 50 µM in [11] was found to be 40.2%; in series [15], 11.4%. Moreover, the inhibition at 100 µM in series [12] came to 62.6%; in series [16] it was 29.2%.
`COc1cc([C@@H](O)[C@@H](CO)Oc2c(OC)cc([C@@H](O)[C@H](O)CO)cc2OC)ccc1O`: the IC50 in series [1] is 138 µM; in series [2], 11.8 µM; in series [7], > 100 µM; in series [8] it was > 100 µM. Besides, the Activity was 37.1 µmol/L in series [3]; 60 µmol/L in series [4]; 89.1 µmol/L in [5]; 127 µmol/L in series [6]; “Non-Toxic” in the series filed under Mus musculus. The inhibition at 1 µM in series [9] was -3.1%; in series [13], 2.3%. In addition, the inhibition at 10 µM in series [10] was -1.8%; in series [14], 14.1%. In addition, the inhibition at 50 µM is 1.1% in [11] and 23.2% in series [15]. Also, the figures for the inhibition at 100 µM in [12] and in series [16] were 2.7% and 45.8%, respectively.

Source of the values: ChEMBL document CHEMBL3864147, “Antioxidant and anti-inflammatory neolignans from the seeds of hawthorn” (Bioorg Med Chem Lett, 2016).
